Reference: the EternaBench riboswitch data

System: MS2 coat protein
Test: apparent Kd, MS2 coat protein; higher = weaker binding; RNA-MaP array; FMN 200 µM where present
Procedure, shortened: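 Designs were transcribed by stalled E. coli RNA polymerase on Illumina sequencing-chip clusters. They were titrated with SNAP-549-labelled MS2 coat protein from 0.7 or 1.5 nM, doubling to 3 µM, without and then with constant ligand. Buffer: 100 mM Tris-HCl pH 7.5, 80 mM KCl, 4 mM MgCl2, BSA, DTT, yeast tRNA, Tween-20. Green signal was normalised to red-channel RNA signal and control-cluster median Fmax. Apparent Kd is the median of filtered per-cluster binding-curve fits.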

[1] = designed as: ON switch for flavin mononucleotide, no ligand
[2] = ligand present: flavin mononucleotide, designed as: ON switch for flavin mononucleotide
[3] = designed as: OFF switch for flavin mononucleotide, no ligand
[4] = ligand present: flavin mononucleotide, designed as: OFF switch for flavin mononucleotide

Sequence | apparent Kd [1] [nM] | apparent Kd [2] [nM] | apparent Kd [3] [nM] | apparent Kd [4] [nM]
GGAGCUCACAUUAACAUGAGGAUCACCCAUGUCUCUAGACAUGAGGAUAUGGAUCCUAAUUGGAUCCAGAAGGCAUGGAGCUCC | 1450 | 118 | – | –
CAGCUCUGAGGAUAUCCAUCCUCCUACAUGAGGAUCACCCAUGUUUCCCUCUGGGUUUUCGGAGAAGGCAGUUAUU | – | – | 238 | 459
AAAAAACAUGAGGAUCACCCAUGUAAAAAAAUCGCAGGAUAUAGGGUCGCGAAAGCGACCCUAGAAGGGCGAUCCU | 260 | 87.7 | – | –
GAUCAACAUGAGGAUCACCCAUGUGAGGAUAUGAUACUAUGUACUUCGGUACAUAGUAUCAGAAGGCAUAUUGA | – | – | 54.8 | 41.9
CAGUACUGAGGAUAUACAUGAGGAUCACCCAUGUGUUCCAGCUAGGAAACUAGCAAAAGUAGAAGGCUGUACUG | – | – | 16.9 | 172
CCCUCACAUGAGGAUCACCCAUGUCAGGAUAUCCAGCCCUACUAUAAAGCGUCUGGCGGGAGAAGGGACAGGAU | – | – | 20.9 | 28.5
GCGUAAAAGAUCCUAUUUAUCUACAUGAGGAUCACCCAUGUGCAGGAUAUGCUAAAAUUAAAAUAGCAGAAGGGCAAUAACCGC | – | – | 54 | 179
AUAUAGCGAGGAUAUACAUGAGGAUCACCCAUGUGGUAGUAGAUACGGUAGGGCUAGUGUAGAAGGUGUUAUGA | – | – | 139 | 87.9
UUUAAUUUAAUUAAGAUCACAUGAGGAUCACCCAUGUAAUUAUAGGAUAUCAGCUCGAAUAGAGCUGAGAAGGAUAAUUACAUA | – | – | 89.5 | 57.7
GGGAGUGAAGGAUAUACAUGAGGAUCACCCAUGUGGGAGGAGAGAGGUGAGGAGGCUGGUAGAAGGUCAGGAUG | – | – | 60.2 | 51.2
AGAUAUAUACAUGAGGAUCACCCAUGUUAAUAGGUGUUUGUCAGAAGGCAUUAUGAGAGAAUUAAUGAGGAUAUGAAGUAUCAU | 37.3 | 23 | – | –
GCAGCAUAGUUUACUAACUGUUACAUGAGGAUCACCCAUGUUUAGGAUAUGGUCUGGAUUACAGGCCAGAAGGGAACAAGCUGC | – | – | 14.6 | 12.3
CCGGGCUAGGAGAAGGGCUAGAGUGUGAUAUAUUUGCCCGCGAGCACAUGAGGAUCACCCAUGUAGCAGGAUAUCCAAGCCGAU | – | – | 7.33 | 18
AGUACUACAGGAUAUACGAGGGAGGUCCACGUGACCCUUAUACAUGAGGAUCACCCAUGUAGAAGGGUAGUACA | – | – | 80.3 | 16.4
AAUAUGUUAGGAUAUGCUGCUCGUCACAAAAGUGAUGAGUAGCAGAAGGGACAUGAGGAUCACCCAUGUAAAGA | – | – | 36.6 | 29.6
GUAGCUAUUAAAGGAUAUUCAUACCGGAAACGGACAUGAGGAUCACCCAUGUGGCGAAAGCCUUGGGAGAAGGUUAUUAGCUAC | 378 | 15.6 | – | –
GCACGAGACUAAGGAUAUGAUGUACCUAUAUGUGACAUGAGGAUCACCCAUGUGGUAAGUAUGAUUCAGAAGGUAGAGACGUGC | 28.2 | 20.6 | – | –
UUAAAUCAUGUAGGAUAUGCAUGGCGAAGCUACGCAGAAGGACAUGAGGAUCACCCAUGUCUCUCCGUCUGCGUACAGACGGAG | – | – | 24.6 | 155

Sequence | apparent Kd [1] [nM] | apparent Kd [2] [nM] | apparent Kd [3] [nM] | apparent Kd [4] [nM]
GCACGGAUGGUAGGAUAUCAUUGCGAUUAGCUAUGAGAAGGGCCACAUGAGGAUCACCCAUGUCCUCUAAUUAGCCUUCCGUGC | – | – | 101 | 101
AAUAAACUCACAGGAUAUAGCAUAGGCCGCGUGAACUUACAGGCGACUAUGCUAGAAGGGUGACCACAUGAGGAUCACCCAUGU | 851 | 141 | – | –
UAUAUAUAGUAAGGAUAUGUAAUCAUUUUAUAAACAGAAGGUACUGACAUGAGGAUCACCCAUGUUUUAGUGUGGGCAUGUAGA | – | – | 86.4 | 141
CCAUAAAAGAUCCAAAAUUACAACAUGAGGAUCACCCAUGUGCAGGAUAUCGUGCCAGUGAUGUACGAGAAGGGCAGACUCUGC | – | – | 251 | 333
CUUGUACAUGAGGAUCACCCAUGUUAGGAUAUCUCGCCGUCGGCUUGCCGACGGUAUUAGAGAAGGGACUAGGG | – | – | 35.4 | 39.5
GUCUUUUUACAGAAGGUGUUUAACAUGAGGAUCACCCAUGUACAAAAGGUUAAAUUUGAUAAUAACAAGGAUAUGUACUAAUCA | 292 | 184 | – | –
GCGGUGAUCCUAGCUCACAUGAGGAUCACCCAUGUGCAGUUCAAGGAUAUACGUUGCCGCUCCGCGUAGAAGGUGAACUCGCUA | – | – | 43 | 44.1
UAGCUCCAUGUGAGGAUAUAGACUCGGACCCGGGAUUAGAAGGUACAUGAGGAUCACCCAUGUAUCCAACUUGU | – | – | 15.3 | 16.6
CCCACGCAUGAGAAGGGACAGGCGUGCAAUUCGACAUGAGGAUCACCCAUGUCAGGAUAUCAGUUAAGGUGGGCAGAACCGAUG | – | – | 15.4 | 57.3
CAGCUACCCGAUAUGGGUUCAUGUGCAGAAGGCCAGGUACAUGAGGAUCACCCAUGUAAAGAUAUGGAGGAUAUGUUAGUGAAU | 149 | 8.99 | – | –
UAUGGUAAAGUCAGGAUAUACGUACAUCGUUCUAGGUAGAAGGGACAUGAGGAUCACCCAUGUAUGGUAGUGUU | – | – | 106 | 107
CGCAACAUACAGAAGGAGUAAAGGAGAAGUGUACUAGGAUAUGUUAACAUGAGGAUCACCCAUGUCGUUUGGGAUUUUGUUGCG | – | – | 383 | 99.3
UUCAGCUCGUGAGGAUAUACAUGUGCUGGAAACAGCACUAUUAAGUUCACAUGAGGAUCACCCAUGUAGAAGGCACGAGCUGAG | – | – | 14.9 | 19.3
GGAUAGGACAGAGGAUAUACGUGCUAGAGAUACUAGCAAAAUUUCCUCACAUGAGGAUCACCCAUGUAGAAGGCUUUCCUAUCG | – | – | 6.3 | 37
UUCAGCUCGUGAGGAUAUACAACACUGCUUCGGCAGUGUAUUAAGAUCACAUGAGGAUCACCCAUGUAGAAGGCACGAGCUGAU | – | – | 14.8 | 290
GAGGAGUCAGGAUAUCGGGAAAGGUUGAGGAAGAGAAGAAGCGAGAAGGGACAUGAGGAUCACCCAUGUAGAAG | – | – | 52.4 | 47
GCUGGAAAAGGAUAUACAUAACGUGCUUCGGCACGAGAUCUACAUGAGGAUCACCCAUGUAGAAGGUUUCCAGC | – | – | 14 | 30.2
CGCAAUGAUGGUAGUAAUAGAGCAUAGGAUAUGCUUGUACAUGAGGAUCACCCAUGUUAUAUUUUGCAGAAGGGUGUAAUUGCG | 309 | 159 | – | –
